Key:
[1] = test system: HUVEC; assay: Inhibition of cell proliferation of HUVEC after 72 hrs by crystal violet adhesion based colorimetric assay; type: functional; settings: Homo sapiens
Procedure, shortened: (§1)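 Crystal violet adhesion: HUVEC 3 × 10^3, MDA-MB-231 5 × 10^3 cells/well, treated 72 h at varied concentrations (up to 10 µM); fixed 4% paraformaldehyde 15 min, PBS pH 7.4 wash, 0.04% crystal violet 30 min, solubilized 2% Triton X-100, OD 595 nm. Mean of three independent experiments in triplicate; IC50 from sigmoid dose–response curve.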

[2] = test system: HUVEC; assay: Cytotoxicity against HUVEC after 48 hrs by WST1 assay; type: functional, cell-based; settings: Homo sapiens
Procedure, shortened: (§2)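 WST-1 viability: HUVEC seeded 3 × 10^3, MDA-MB-231 5 × 10^3 cells/well; compounds added one day after seeding at varied concentrations (up to 10 µM); after 48 h medium removed, WST-1 added, 1–2 h at 37 °C, OD 490 nm. Mean of three independent experiments, triplicate per concentration; IC50 from sigmoid dose–response fit.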

[3] = test system: MDA-MB-231; assay: Inhibition of cell proliferation of human MDA-MB-231 after 72 hrs by crystal violet adhesion based colorimetric assay; type: functional; settings: MDA-MB-231, 72 h; procedure, shortened: as §1
[4] = test system: MDA-MB-231; assay: Cytotoxicity against human MDA-MB-231 after 48 hrs by WST1 assay; type: functional, cell-based; settings: MDA-MB-231, 48 h; procedure, shortened: as §2
[5] = molecular target: Neuropilin-1 (Homo sapiens) (UniProt O14786); assay: Inhibition of biotinylated VEGFA165 binding to NRP1 (unknown origin) at 10 uM by chemiluminescent assay
Neuropilin-1 (Homo sapiens), sequence (O14786 whole entry): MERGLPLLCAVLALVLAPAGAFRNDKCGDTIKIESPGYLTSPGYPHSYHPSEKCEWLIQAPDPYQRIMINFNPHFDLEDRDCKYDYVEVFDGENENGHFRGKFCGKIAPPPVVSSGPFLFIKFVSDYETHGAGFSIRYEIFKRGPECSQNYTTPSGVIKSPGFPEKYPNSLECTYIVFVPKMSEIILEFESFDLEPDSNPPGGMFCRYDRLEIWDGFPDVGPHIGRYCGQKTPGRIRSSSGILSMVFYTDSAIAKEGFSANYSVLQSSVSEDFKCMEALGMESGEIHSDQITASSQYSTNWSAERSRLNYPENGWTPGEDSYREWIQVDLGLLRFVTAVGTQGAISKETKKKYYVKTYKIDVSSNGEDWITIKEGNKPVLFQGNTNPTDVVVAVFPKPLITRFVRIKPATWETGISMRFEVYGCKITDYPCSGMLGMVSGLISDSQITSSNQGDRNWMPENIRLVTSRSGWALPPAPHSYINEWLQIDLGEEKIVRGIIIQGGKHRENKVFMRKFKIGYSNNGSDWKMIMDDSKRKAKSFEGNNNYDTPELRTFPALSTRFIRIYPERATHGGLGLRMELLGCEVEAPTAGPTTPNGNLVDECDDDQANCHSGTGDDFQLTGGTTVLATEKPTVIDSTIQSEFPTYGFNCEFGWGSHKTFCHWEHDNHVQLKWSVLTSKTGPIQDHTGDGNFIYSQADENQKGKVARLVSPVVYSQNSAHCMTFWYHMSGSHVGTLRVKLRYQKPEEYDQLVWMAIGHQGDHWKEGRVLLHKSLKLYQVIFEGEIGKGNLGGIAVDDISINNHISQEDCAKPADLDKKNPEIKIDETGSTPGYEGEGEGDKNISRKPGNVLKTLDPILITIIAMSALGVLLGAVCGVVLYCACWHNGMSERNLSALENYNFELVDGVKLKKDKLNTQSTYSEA
Procedure, shortened: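 NRP-1 coated overnight at 0.2 µg/mL in PBS, 4 °C; washed PBS/0.5% Tween 20, blocked 0.5% BSA 2 h 37 °C. Compound preincubated 1 h at 37 °C, then biotinylated VEGF-A165 with 4 µg/mL heparin 2 h at 37 °C; chemiluminescent read-out; percent displacement of bound tracer at 10 µM.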

Compound	IC50 [1] [µM]	IC50 [2] [µM]	IC50 [3] [µM]	IC50 [4] [µM]	inhibition [5] [%]
Cc1ccc(-c2nc3ccccc3[nH]2)cc1NC(=S)NC(=O)c1ccccc1	> 10	> 10	> 10	> 10	–
O=C(NC(=S)Nc1cccc(-c2nc3ccccc3[nH]2)c1)c1ccc2c(c1)OCO2	0.3	0.3	6	6	46
N#Cc1ccc2[nH]c(-c3cccc(NC(=S)NC(=O)c4ccc5c(c4)OCCO5)c3)nc2c1	–	1	–	> 10	0
N#Cc1ccc2[nH]c(-c3cccc(NC(=S)NC(=O)c4ccc5c(c4)OCO5)c3)nc2c1	6	–	–	–	37
CCOc1ccc(C(=O)NC(=S)Nc2cc(-c3nc4ccccc4[nH]3)ccc2C)cc1OCC	6	–	–	–	32
Cc1ccc(-c2nc3ccccc3[nH]2)cc1NC(=S)NC(=O)c1ccc2c(c1)OCO2	0.75	1.5	6	6	–
S=C(NCc1ccc2c(c1)OCO2)Nc1cccc(-c2nc3ccccc3[nH]2)c1	> 10	> 10	> 10	> 10	–
Cc1ccc(-c2nc3ccccc3[nH]2)cc1NC(=S)NC(=O)c1ccc2c(c1)OCCO2	0.15	0.24	0.5	0.53	34
Cc1ccc(-c2nc3ccccc3s2)cc1NC(=S)NC(=O)c1ccc2c(c1)OCO2	5	5	> 10	> 10	–
O=C(NC(=S)Nc1cccc(-c2nc3ccccc3s2)c1)c1ccc2c(c1)OCCO2	2.6	2.6	> 10	> 10	–
COc1ccc(C(=O)NC(=S)Nc2cccc(-c3nc4ccccc4[nH]3)c2)cc1OC	5	6	10	> 10	–
O=C(NC(=S)Nc1cccc(-c2nc3ccccc3s2)c1)c1ccc2c(c1)OCO2	0.9	1	8	10	14
Cc1ccc(-c2nc3ccccc3[nH]2)cc1NC(=S)NCc1ccc2c(c1)OCO2	> 10	> 10	> 10	> 10	–
Cc1ccc(-c2nc3cc(F)ccc3[nH]2)cc1NC(=S)NC(=O)c1ccc2c(c1)OCO2	> 10	> 10	–	–	–
O=C(NC(=S)Nc1cccc(-c2nc3ccccc3[nH]2)c1)c1ccccc1	> 10	> 10	> 10	> 10	–
CCOc1ccc(C(=O)NC(=S)Nc2cccc(-c3nc4ccccc4[nH]3)c2)cc1OCC	8	8	–	–	14
COc1ccc(C(=O)NC(=O)Nc2cccc(-c3nc4ccccc4[nH]3)c2)cc1OC	8	8	–	–	–
O=C(NC(=S)Nc1cccc(-c2nc3ccccc3[nH]2)c1)c1ccc2c(c1)OCCO2	< 0.1	0.05	0.5	0.4	38

From ChEMBL document CHEMBL3351892, “Synthesis and structure-activity relationship of non-peptidic antagonists of neuropilin-1 receptor” (Bioorg Med Chem Lett, 2014)
